Bioassay records from PubChem.
An excerpt weighted towards active compounds, which were near 1.7% of everything screened.
CSN deneddyl inh: inhibitors of CSN-mediated cullin deneddylation, primary screen, biochemical, fluorescence polarization, uHTS | 0.38% of 360,000 active | inhibition, % at 12.5 µM | Purified CSN, SCF-Nedd8-OG deneddylation | COP9 signalosome complex subunit 5 (Homo sapiens), Q92905;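 active = pattern-corrected inhibition above about 35%, with an unprinted fluorescence ratio check between 0.5 and 1.5, limit read from the data, passing the limit was not always enough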
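Assay system: HEK293T-derived human Csn5 enzyme; quantity: 0.24 nM enzyme; medium: Tris/NaCl/DTT buffer, pH 7.5; also added: substrate SCFSkp2-Nedd8OG, 10 nM; doses: 12.5 µM compound; schedule: 90 min reaction at room temperature; signal: FP; read-out: % inhibition of substrate cleavage by Csn5; benchmarks: substrate-only high control, full reaction low control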
IDE cell inh: human IDE inhibitors in live cells, primary screen, fluorescence polarization, HEK cells, FAbetaB substrate; Insulin-degrading enzyme (Homo sapiens), P14735; FAbetaB cleavage; inhibition, % at 5.59 µM; 0.41% of 320,000 active; AID 434962, 2010;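 active = percent inhibition above the average of all tested compounds plus 3 SD, set per screening campaign, cut at about 16% in these data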;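 also: IDE supplied by intact live HEK cells; FP after avidin binding of uncleaved biotin substrate so inhibition keeps polarization high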
IDE cell activ: human IDE activators in live cells, primary screen, fluorescence polarization, HEK cells, FAbeta-B substrate. Insulin-degrading enzyme (Homo sapiens), P14735. FAbeta-B cleavage; 0% vehicle, 100% cell-free pure enzyme wells. activation, % at 5.96 µM. 0.073% of 340,000 active. AID 493087, 2011;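 active = activation above the mean of all tested compounds plus 3 SD, set per screening campaign, cut at about 17% in these data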
TPT1 inhibitor: Candida albicans TPT1 enzyme inhibitors, primary screen, biochemical, fluorescence polarization; recombinant caTPT1, FP RNA substrate dephosphorylation; inhibition, % at 5 µM; 0.81% of 300,000 active;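 active = inhibition above the mean of all tested compounds plus 3 SD, set per screening campaign, cut at about 24% in these data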
Rpn11 inh: Rpn11 (PSMD14) deubiquitinase inhibitors, primary screen, biochemical, fluorescence polarization, uHTS. human 26S proteasome, Ub4-pepOG fluorescence polarization; 20S core pre-blocked with epoxomicin. inhibition, % at 20 µM. 0.59% of 360,000 active. AID 588493, 2011;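 active = inhibition at 20 µM, scaled to each plate's controls, above about 33%, limit read from the data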
HNF4A DNA FP: change in binding of human HNF4A to DNA, primary screen, biochemical, fluorescence polarization, FITC-DNA; 1 h; 0.3% of 360,000 active; activity change, % at 10 µM; in the data active = activity change above about 30%, passing the limit was not always enough
Target sequence (P41235 whole entry, looked up): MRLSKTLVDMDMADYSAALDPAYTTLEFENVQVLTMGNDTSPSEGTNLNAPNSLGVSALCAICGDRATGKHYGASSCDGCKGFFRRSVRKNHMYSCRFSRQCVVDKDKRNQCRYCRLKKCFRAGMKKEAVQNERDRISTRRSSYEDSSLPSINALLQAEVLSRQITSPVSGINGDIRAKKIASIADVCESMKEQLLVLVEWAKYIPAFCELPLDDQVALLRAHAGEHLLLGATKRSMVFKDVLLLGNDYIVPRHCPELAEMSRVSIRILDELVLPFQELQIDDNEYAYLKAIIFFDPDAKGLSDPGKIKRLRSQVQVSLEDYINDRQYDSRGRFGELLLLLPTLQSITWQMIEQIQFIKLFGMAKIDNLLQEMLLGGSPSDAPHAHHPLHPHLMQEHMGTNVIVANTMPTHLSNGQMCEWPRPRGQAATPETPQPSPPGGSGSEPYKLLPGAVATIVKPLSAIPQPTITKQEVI
Numbers stand for hits; 0 = inactive; - = not tested or not shown; + = active, no number.

SMILES	CSN deneddyl inh	IDE cell inh	IDE cell activ	TPT1 inhibitor	Rpn11 inh	HNF4A DNA FP
Cc1ccc(NC(=O)NC(=O)COC(=O)c2ccc(O)cc2O)c(C)c1	0	-	-	-	0	0
NNc1nc2c(-c3cccc(C(F)(F)F)c3)nnn2c2ccccc12	0	-	0	-	-	36
COc1cccc(C(=O)NCC[N+](C)(C)C)c1	0	-	-	-	-	0
CCOC(=O)[C@]12CCCC=C1N(Cc1ccc3c(c1)OCO3)C(=O)[C@H](CC(=O)NCc1cccc(C(F)(F)F)c1)C2	0	-	-	-	-	0
CC1=NN(c2ccc(Br)cc2)C(=O)/C1=C/c1ccc(-c2ccccc2C(=O)O)o1	0	0	0	0	0	0
COc1cccc(C2CC(OCCF)=CC(=O)O2)c1 (stereo not given)	0	-	-	-	-	0
COC1OC(O)C(NC(=O)C(F)(F)F)CC1O (stereo not given)	0	-	0	-	0	0
N=c1n(Cc2ccccc2Cl)c2ccccc2n1CC(O)c1ccco1 (stereo not given)	0	0	0	0	0	61.1
COC(=O)c1c(/N=C/NOCc2ccc(Cl)cc2)sc2c1CCN(c1ncc(C(F)(F)F)cc1Cl)C2	37	0	0	0	0	0
CCOC(=O)C1=CN(Cc2cccc(F)c2)S(=O)(=O)N(C)C1c1ccccc1 (stereo not given)	103	-	0	-	0	0
O=C(NCCO)OC1CC2CC1[C@H]1CCCCN1C2=O (stereo not given in full)	0	-	-	-	-	0
CSC(=NS(=O)(=O)c1ccccc1)NNC(=O)c1c(-c2c(Cl)cccc2Cl)noc1C	0	-	-	-	0	0
O=C(CSc1nc(N2CCOCC2)nc(N2CCOCC2)n1)Nc1ccc([N+](=O)[O-])cc1	0	0	23	0	0	0
O=[N+]([O-])c1cccc(C2CC(c3ccccc3)=NN2c2ccccc2)c1 (stereo not given)	0	0	0	0	0	0
O=C(NCc1ccccn1)[C@@H]1CCCN1C(=O)[C@@H]1CCCN1C(=O)c1cccc2ccccc12	0	-	-	-	-	0
C[C@H](CO)N1C[C@H](C)[C@@H](CN(C)C(=O)Nc2ccc(C(F)(F)F)cc2)Oc2c(NC(=O)Cc3ccccc3)cccc2C1=O	0	0	0	-	0	0
Cc1ccc(OCCSCc2nc3ccccc3[nH]2)cc1	0	0	0	0	0	0
O=C(Nc1cccc(-c2nc3ncccc3o2)c1)c1sc2cc(Cl)ccc2c1Cl	0	0	0	0	+	176
O=C1/C(=C\c2ccco2)SC(=S)N1Cc1ccccc1	0	0	0	0	0	0
Cc1ccc2c(c1)sc(C)[n+]2CCCS(=O)(=O)[O-]	0	0	0	0	0	0
O=C(O)c1ccc2c(c1)S(=O)(=O)c1cc(N3CCN(c4cnccn4)CC3)ccc1C2=O	0	-	-	-	0	0
FC(F)(F)c1cc(CCN2CCNC[C@H]2Cc2cccc3ccccc23)cc(C(F)(F)F)c1	0	0	20	0	0	0
O=C(Nc1ccc2c(c1)OCCO2)C1CCC1	0	0	0	0	0	68
CCOC(=O)C1=C(O)/C(=C\c2ccc(CNC(=O)C(=O)Nc3ccccc3)o2)N=C1C	41.1	0	0	0	0	0
CC(OC(=O)c1c2c(nc3ccccc13)/C(=C\c1ccc3c(c1)OCO3)CCC2)C(=O)Nc1ccc(S(N)(=O)=O)cc1 (stereo not given)	0	-	26	-	0	0
SMILES	CSN deneddyl inh	IDE cell inh	IDE cell activ	TPT1 inhibitor	Rpn11 inh	HNF4A DNA FP
CSc1ccccc1C(=O)OCC(=O)Nc1c(C)n(C)n(-c2ccccc2)c1=O	0	-	-	-	0	0
CCOc1ccc(/C=N/NC(=O)c2nnn(-c3nonc3N)c2COc2ccc(F)cc2)cc1	0	0	0	0	0	0
COc1cc(C(C)=O)ccc1OCC(=O)N1CCc2ccccc2C1	92	0	0	0	0	0
COc1cc(CNCCc2ccccc2)ccc1OCC(=O)NC(C)(C)C	106	0	0	0	0	0
COc1ccc(NC(=O)NS(=O)(=O)c2ccc(C)cc2)cn1	0	-	30.1	-	0	0
Cc1cccc(Oc2cc([N+](=O)[O-])cc3c2C(=O)Nc2ccccc2O3)c1	39	0	0	0	-	0
CC/C(C)=C1/NC(=O)NC1=O	0	-	0	-	0	0
O=C(CCNC(=O)C1CCN(S(=O)(=O)c2ccccc2)CC1)NCc1cccc(C(F)(F)F)c1	0	0	0	0	0	38
CC(C)CCNc1nnnc2c1sc1nc(N3CCOCC3)c3c(c12)CC(C)(C)SC3	60	0	0	0	0	0
CCN1C(=O)/C(=C/c2cn(-c3ccccc3)nc2-c2cccnc2)SC1=S	0	-	0	-	-	40
COc1cccc(/C=C2/NC(=O)N(CC(=O)Nc3ccc(C)cc3)C2=O)c1OCc1cccc(C(=O)O)c1	37	0	0	0	0	0
CCOc1cc2c(C#N)c(N3CCNCC3)nc(N)c2c(N)n1	0	0	0	0	0	0
O=C(NCCSc1ccc(Br)cc1)c1ccc2nc[nH]c2c1	0	0	20	0	0	0
Cc1noc(C)c1C(=O)OC(C)C(=O)c1c[nH]c2ccccc12 (stereo not given)	0	-	-	-	0	0
OC(CNCCC1C=Nc2ccccc21)Cn1c2ccc(Cl)cc2c2cc(Cl)ccc21 (stereo not given)	0	0	19.4	0	0	0
CCOC1=C2CN(S(=O)(=O)c3ccc(C)cc3)C(c3ccccc3)CC2N(S(=O)(=O)c2ccc(C)cc2)C(c2ccc(Br)cc2)C1 (stereo not given)	0	-	-	-	-	0
CCN1CCN(Cc2ccc(NC(=O)c3cc(NC(=O)N4CCNC4=O)cc(OC)c3)cc2C(F)(F)F)CC1	0	0	0	0	0	0
CCS(=O)(=O)N1N=C(c2cccc(NS(C)(=O)=O)c2)CC1c1ccc(C)cc1 (stereo not given)	73.2	0	0	0	-	0
C#CCOCCOCCOCCNc1nc(N2CCN(C(=O)CCCCCCCCCCNC(=O)[C@H]([C@@H](C)CC)n3cc(CCCCCN)nn3)CC2)nc(N2CCN(C(=O)CCCCCCCCCCNC(=O)[C@H](CO)n3cc(CCCCCN)nn3)CC2)n1	0	0	37	0	0	0
Cc1ccc(NC(=O)CN2C(=O)N/C(=C/c3ccccc3OCc3cccc(C(=O)O)c3)C2=O)cc1	72	0	0	0	0	0
Cc1nccn1CC(=O)c1ccccc1	0	-	-	-	0	0
